ChEMBL document CHEMBL4330098, “Identification of peptidomimetics as novel chemical probes modulating fibroblast growth factor 14 (FGF14) and voltage-gated sodium channel 1.6 (Nav1.6) protein-protein interactions” (Bioorg Med Chem Lett, 2019)
Calls of active or inactive are those of the source. The rule behind the calls is not given here. Residues, ends and D or L forms follow the SMILES beside them. *: point of attachment. Fmoc = O=C(OCC1c2ccccc2-c2ccccc21)*; Cbz = O=C(OCc1ccccc1)*; Boc = CC(C)(C)OC(=O)*; Bz = O=C(c1ccccc1)*

Experiments:
Type in all cases: cell-based
[1] = target: Luciferin 4-monooxygenase (Photinus pyralis) (UniProt P08659); assay: Effect on firefly luciferase activity expressed in HEK293 cells at 50 uM by luminescence assay
Luciferin 4-monooxygenase (Photinus pyralis), sequence (P08659 whole entry): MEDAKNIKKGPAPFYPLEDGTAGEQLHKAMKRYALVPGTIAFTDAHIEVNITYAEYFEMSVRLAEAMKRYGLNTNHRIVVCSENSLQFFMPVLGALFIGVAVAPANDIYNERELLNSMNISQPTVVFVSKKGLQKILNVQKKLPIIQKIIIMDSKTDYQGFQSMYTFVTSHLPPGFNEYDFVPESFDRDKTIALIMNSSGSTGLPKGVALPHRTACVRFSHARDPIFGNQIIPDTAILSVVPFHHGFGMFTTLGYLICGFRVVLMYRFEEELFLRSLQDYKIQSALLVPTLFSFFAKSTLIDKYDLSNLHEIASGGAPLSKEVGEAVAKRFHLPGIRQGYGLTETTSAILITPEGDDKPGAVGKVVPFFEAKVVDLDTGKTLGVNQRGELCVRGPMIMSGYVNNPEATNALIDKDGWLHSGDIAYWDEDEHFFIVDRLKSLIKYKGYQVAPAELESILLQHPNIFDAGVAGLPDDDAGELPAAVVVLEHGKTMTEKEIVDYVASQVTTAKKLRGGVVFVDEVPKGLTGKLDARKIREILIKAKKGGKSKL
In short: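 HEK293 cells transiently transfected with full-length Photinus (firefly) luciferase. Compounds dissolved in DMSO and diluted in medium to 50 μM final in 0.5% DMSO. Luminescence expressed as % of maximal, relative to 0.5% DMSO vehicle.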

[2] = target: T1, Fibroblast growth factor 14/SCN8A (Homo sapiens) (UniProt Q9UQD0+Q92915); assay: Modulation of Cluc-FGF14 (unknown origin)/CD4-Nav1.6-Nluc (unknown origin) protein-protein interaction using FGF14/NAV1.6 using HEK293 cells expressing FGF14/Nav1.6 assessed as luminescent response at 50 uM by split luciferase complementation assay relative to control
T1 sequence (Q92915 whole entry, looked up): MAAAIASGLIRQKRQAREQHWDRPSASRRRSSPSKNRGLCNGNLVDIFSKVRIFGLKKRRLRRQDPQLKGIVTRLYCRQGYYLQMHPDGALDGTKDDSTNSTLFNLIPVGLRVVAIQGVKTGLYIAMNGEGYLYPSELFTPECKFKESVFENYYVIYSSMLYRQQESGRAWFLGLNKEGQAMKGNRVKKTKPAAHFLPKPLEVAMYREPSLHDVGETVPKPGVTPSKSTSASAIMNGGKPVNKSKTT
T1 sequence (Q9UQD0 whole entry, looked up): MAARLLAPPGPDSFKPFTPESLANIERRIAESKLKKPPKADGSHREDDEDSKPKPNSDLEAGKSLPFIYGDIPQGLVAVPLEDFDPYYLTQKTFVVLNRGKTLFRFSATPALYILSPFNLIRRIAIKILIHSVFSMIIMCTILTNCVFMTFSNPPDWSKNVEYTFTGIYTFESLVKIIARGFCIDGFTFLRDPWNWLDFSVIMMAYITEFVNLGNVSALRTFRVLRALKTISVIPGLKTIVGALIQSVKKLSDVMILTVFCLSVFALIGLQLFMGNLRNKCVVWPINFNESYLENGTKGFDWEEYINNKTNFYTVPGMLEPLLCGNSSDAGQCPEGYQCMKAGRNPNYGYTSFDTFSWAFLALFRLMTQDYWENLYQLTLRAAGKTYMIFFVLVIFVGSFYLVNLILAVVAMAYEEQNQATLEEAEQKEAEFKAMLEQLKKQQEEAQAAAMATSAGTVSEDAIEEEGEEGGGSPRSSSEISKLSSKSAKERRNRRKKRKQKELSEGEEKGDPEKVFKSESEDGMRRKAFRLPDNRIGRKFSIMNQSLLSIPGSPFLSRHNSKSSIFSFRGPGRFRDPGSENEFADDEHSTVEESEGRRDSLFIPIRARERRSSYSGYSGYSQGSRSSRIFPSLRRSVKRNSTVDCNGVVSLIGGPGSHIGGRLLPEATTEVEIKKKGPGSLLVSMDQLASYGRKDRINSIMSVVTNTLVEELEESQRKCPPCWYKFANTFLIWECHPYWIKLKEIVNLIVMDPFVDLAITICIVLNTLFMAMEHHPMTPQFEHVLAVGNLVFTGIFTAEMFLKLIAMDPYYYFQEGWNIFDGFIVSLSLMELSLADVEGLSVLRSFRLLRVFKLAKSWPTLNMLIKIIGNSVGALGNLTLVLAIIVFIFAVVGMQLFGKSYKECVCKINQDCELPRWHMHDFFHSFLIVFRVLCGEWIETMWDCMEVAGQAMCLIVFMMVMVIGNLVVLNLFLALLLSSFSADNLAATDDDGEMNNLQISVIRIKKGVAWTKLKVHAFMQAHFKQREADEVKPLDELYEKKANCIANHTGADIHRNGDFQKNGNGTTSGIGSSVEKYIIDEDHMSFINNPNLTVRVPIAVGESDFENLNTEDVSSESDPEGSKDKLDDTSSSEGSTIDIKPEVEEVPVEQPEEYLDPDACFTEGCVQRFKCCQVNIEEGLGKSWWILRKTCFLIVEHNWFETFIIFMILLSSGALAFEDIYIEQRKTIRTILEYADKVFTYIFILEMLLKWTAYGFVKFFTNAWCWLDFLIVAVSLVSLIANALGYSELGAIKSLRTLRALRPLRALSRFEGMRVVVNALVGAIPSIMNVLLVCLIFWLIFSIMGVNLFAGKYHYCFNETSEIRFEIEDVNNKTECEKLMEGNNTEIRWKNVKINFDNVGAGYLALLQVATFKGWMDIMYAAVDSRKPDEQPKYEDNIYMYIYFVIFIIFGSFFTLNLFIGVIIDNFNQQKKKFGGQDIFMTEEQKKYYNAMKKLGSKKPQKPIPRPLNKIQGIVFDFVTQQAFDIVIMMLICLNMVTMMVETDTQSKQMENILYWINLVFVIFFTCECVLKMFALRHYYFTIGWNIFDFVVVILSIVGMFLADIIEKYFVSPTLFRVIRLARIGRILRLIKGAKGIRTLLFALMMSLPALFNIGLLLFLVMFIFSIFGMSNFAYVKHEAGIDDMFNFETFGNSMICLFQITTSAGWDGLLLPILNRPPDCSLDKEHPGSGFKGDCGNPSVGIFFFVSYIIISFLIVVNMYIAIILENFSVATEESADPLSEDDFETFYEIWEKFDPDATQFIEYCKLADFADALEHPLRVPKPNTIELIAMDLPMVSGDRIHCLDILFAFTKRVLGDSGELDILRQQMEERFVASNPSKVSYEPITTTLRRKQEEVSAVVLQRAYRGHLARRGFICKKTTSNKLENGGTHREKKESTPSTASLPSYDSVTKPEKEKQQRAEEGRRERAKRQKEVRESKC
In short: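 Split-luciferase complementation in HEK293 cells co-transfected with Cluc-FGF14 and CD4-Nav1.6-Nluc plasmids. Compounds in DMSO, diluted in medium to 50 μM final, 0.5% DMSO. Luminescence reported as % maximal vs 0.5% DMSO vehicle.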

HEK293 = assay: Cytotoxicity against HEK293 cells assessed as reduction in cell viability at 50 uM by LDH release assay; details: human, hek293, 50 µM
In short: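 LDH release cytotoxicity assay in HEK293 cells, compounds given at 50 μM final. Read-out is % cytotoxicity. Data are mean ± S.E.M.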

[3] = target: Sodium channel protein type 8 subunit alpha (Homo sapiens) (UniProt Q9UQD0); assay: Inhibition of Nav1.6 (unknown origin) expressed in HEK293 cells assessed as inactivation time constant at 10 uM after 1 hr at -70 mV holding potential by whole cell patch clamp method (reference value: 2.04 +/- 0.3 milliseconds)
Sodium channel protein type 8 subunit alpha (Homo sapiens), sequence (Q9UQD0 whole entry, looked up): as above

[4] = target: Sodium channel protein type 8 subunit alpha (Homo sapiens) (UniProt Q9UQD0); assay: Inhibition of Nav1.6 (unknown origin) expressed in HEK293 cells assessed as activation constant at 10 uM after 1 hr at -70 mV holding potential by whole cell patch clamp method (reference value: 3.4 +/- 0.2 mV)
[5] = target: Sodium channel protein type 8 subunit alpha (Homo sapiens) (UniProt Q9UQD0); assay: Inhibition of Nav1.6 (unknown origin) expressed in HEK293 cells assessed as V1/2 of steady-state of inactivation at 10 uM after 1 hr at -70 mV holding potential by whole cell patch clamp method (reference value: […])
[6] = target: T1, Fibroblast growth factor 14/SCN8A (Homo sapiens); assay: Inhibition of Cluc-FGF14 (unknown origin)/CD4-Nav1.6-Nluc (unknown origin) protein-protein interaction using FGF14/NAV1.6 using HEK293 cells expressing FGF14/Nav1.6 by split luciferase complementation assay
In short: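 Split-luciferase complementation in HEK293 cells expressing Cluc-FGF14 and CD4-Nav1.6-Nluc. Five-point dose response at 1, 10, 25, 50 and 100 μM.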

Row | SMILES | Activity [1] | Activity [2] | Activity (HEK293) | TIME [3] | Kact [4] | V1/2 [5] | inhibition [6]
1 | COC(=O)[C@H](CCCCNC(=O)OCC1c2ccccc2-c2ccccc21)NC(=O)[C@@H]1CCCN1C(=O)[C@H](CC(C)C)NC(=O)[C@@H](N)Cc1ccccc1 (H-FLPK(Fmoc)-OMe) | inactive | 124% |  |  |  |  | 
2 | CC(C)C[C@H](N)C(=O)N1CCC[C@H]1C(=O)N[C@@H](CCCCN)C(N)=O (H-Leu-Pro-Lys-NH2) | inactive | 142% | Non-Toxic |  |  |  | 
3 | CC(=O)N1CCC[C@H]1C(=O)N[C@@H](CC(C)C)C(=O)N[C@@H](CCCCNC(=O)OC(C)(C)C)C(N)=O (Ac-Pro-Leu-Lys(Boc)-NH2) | inactive |  |  |  |  |  | 
4 | CC(C)C[C@H](NC(=O)[C@H](Cc1ccccc1)NC(=O)OCc1ccccc1)C(=O)N1CCC[C@H]1C(=O)N[C@@H](CCCCNC(=O)OC(C)(C)C)C(N)=O (Cbz-FLPK(Boc)-NH2) | inactive |  |  |  |  |  | 
5 | COC(=O)[C@H](CCCCNC(=O)OCC1c2ccccc2-c2ccccc21)NC(=O)[C@@H]1CCCN1C(=O)[C@H](CC(C)C)NC(=O)[C@H](Cc1ccccc1)NC(C)=O (Ac-FLPK(Fmoc)-OMe) | inactive |  | Non-Toxic | 5.69e-07 h | 3.9 mV | -57.7 mV | Dose-dependent effect
6 | CC(C)C[C@H](NC(=O)[C@H](Cc1ccccc1)NC(=O)c1ccccc1)C(=O)N1CCC[C@H]1C(=O)N[C@@H](CCCCNC(=O)OC(C)(C)C)C(N)=O (Bz-FLPK(Boc)-NH2) | inactive |  | Non-Toxic |  |  |  | Dose-dependent effect
